Laboratory results reported in ChEMBL document CHEMBL3272196, “Synthesis and biological action of two glucocorticoid alkylating agents” (J Med Chem, 1977).
Each block holds one compound with its values, some of them ahead of it. Activity calls are given as the source filed them. No cut-off for these calls is given here.

Assays:
[1] = target: T1, Glucocorticoid receptor (Mus musculus) (UniProt P06537); assay: (§1) Displacement of 1 x 10^-8 M of [1,2,3-3H]-triamcinolone acetonide from glucocorticoid receptor in soluble fraction of mouse L929 cells after 20 hrs; type: cell-based
T1 sequence (whole entry): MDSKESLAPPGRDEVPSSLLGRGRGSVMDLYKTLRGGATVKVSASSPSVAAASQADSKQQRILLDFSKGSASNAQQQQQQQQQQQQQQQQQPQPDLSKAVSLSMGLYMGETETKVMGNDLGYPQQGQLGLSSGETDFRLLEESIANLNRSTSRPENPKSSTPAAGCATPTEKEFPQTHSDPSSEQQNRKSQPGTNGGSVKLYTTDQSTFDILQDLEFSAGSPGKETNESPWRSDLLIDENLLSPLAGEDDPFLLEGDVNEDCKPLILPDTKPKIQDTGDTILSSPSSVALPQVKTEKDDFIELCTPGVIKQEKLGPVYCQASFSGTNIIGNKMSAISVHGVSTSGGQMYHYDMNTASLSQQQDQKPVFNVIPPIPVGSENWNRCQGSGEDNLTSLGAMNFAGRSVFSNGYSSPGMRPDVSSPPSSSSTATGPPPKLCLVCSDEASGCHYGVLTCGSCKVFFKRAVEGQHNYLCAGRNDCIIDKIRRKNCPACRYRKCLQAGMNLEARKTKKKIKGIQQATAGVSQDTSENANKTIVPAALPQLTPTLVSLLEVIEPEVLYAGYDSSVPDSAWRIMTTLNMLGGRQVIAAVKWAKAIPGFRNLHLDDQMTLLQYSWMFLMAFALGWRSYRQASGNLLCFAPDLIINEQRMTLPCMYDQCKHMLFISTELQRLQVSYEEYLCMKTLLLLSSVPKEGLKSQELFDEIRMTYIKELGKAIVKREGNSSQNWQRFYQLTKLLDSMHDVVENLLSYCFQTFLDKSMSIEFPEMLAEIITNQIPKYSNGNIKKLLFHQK

Glucocorticoid receptor [2] = target: T2, Glucocorticoid receptor (Mus musculus, UniProt P06537); assay: as §1; type: cell-based
T2 sequence (P06537 whole entry): T1 sequence (whole entry)

L929 [3] = assay: Growth inhibition of mouse L929 cells after 6 days; type: functional, cell-based
Procedure, shortened: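 L929 mouse fibroblasts in monolayer in Joklik medium, steroids added in DMSO (0.1% of medium volume) early in growth. Cells harvested and counted 6 days later. Mean of three replicate cultures, expressed as percent of vehicle-control growth.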

[4] = Alkylating activity of the compound assessed as alkylation of 4-(p-nitrobenzyl)pyridine after 20 mins by colorimetric analysis; type: physicochemical
Procedure, shortened: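 Test agent at 10⁻⁴ M in 1% Me₂SO in water; 3 mL aliquots heated 20 min in boiling water bath with 4-(p-nitrobenzyl)pyridine in acetate buffer pH 4.0. Purple adduct developed with 5.0 N NaOH, extracted into ethyl acetate, A540 read exactly 6 min after base. Value read off mechlorethamine standard curve, expressed relative to mechlorethamine.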

Glucocorticoid receptor [5] = target: T2, Glucocorticoid receptor; assay: Displacement of 2 x 10^-8 M of [1,2,3-3H]-triamcinolone acetonide from glucocorticoid receptor in soluble fraction of mouse L929 cells after 20 hrs; type: cell-based; details: read-out: Kd(app)
[6] = target: T1, Glucocorticoid receptor (Mus musculus); assay: Displacement of [1,2,3-3H]-triamcinolone acetonide from glucocorticoid receptor in soluble fraction of mouse L929 cells at 10^-6 M preincubated for 4 hrs followed by [3H]-triamcinolone acetonide addition measured after 18 hrs by double reciprocal plot analysis; type: cell-based
Procedure, shortened: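 L929 100 000g supernatant preincubated 4 h on ice with vehicle, 10⁻⁶ M agent or 10⁻⁷ M cortisol. Varied [3H]triamcinolone acetonide then added, incubation continued 18 h. Bound counted after Sephadex G-25 separation; nonspecific (3×10⁻⁵ M dexamethasone) subtracted. Specific binding plotted against free ligand and in double-reciprocal form.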

[7] = Alkylating activity of the compound assessed as alkylation of 4-(p-nitrobenzyl)pyridine at 10^-4 M after 20 mins by colorimetric analysis relative to mechlorethamine; type: physicochemical; details: 100 µM
[8] = Alkylating activity of the compound assessed as alkylation of 4-(p-nitrobenzyl)pyridine at 10^-4 M after 20 mins by colorimetric analysis; type: physicochemical; details: 100 µM
L929 [9] = assay: Growth inhibition of mouse L929 cells at 3 x 10^-7 M preincubated for 48 hrs followed by compound washout; type: functional, cell-based
Procedure, shortened: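 L929 monolayers (15 mL) dosed day 1, 18 h after seeding, at 3×10⁻⁷ M final, vehicle DMSO. Day 3 medium changed, half switched to steroid-free medium. Medium renewed every other day, cells per bottle counted. Mean and standard error of three replicate cultures.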

Estrogen receptor = target: T3, Estrogen receptor (Rattus norvegicus, UniProt P06211); assay: Displacement of radiolabeled estradiol from estradiol receptor in rat uterine cytosol; parameters: species or system Uterus
T3 sequence (P06211 whole entry): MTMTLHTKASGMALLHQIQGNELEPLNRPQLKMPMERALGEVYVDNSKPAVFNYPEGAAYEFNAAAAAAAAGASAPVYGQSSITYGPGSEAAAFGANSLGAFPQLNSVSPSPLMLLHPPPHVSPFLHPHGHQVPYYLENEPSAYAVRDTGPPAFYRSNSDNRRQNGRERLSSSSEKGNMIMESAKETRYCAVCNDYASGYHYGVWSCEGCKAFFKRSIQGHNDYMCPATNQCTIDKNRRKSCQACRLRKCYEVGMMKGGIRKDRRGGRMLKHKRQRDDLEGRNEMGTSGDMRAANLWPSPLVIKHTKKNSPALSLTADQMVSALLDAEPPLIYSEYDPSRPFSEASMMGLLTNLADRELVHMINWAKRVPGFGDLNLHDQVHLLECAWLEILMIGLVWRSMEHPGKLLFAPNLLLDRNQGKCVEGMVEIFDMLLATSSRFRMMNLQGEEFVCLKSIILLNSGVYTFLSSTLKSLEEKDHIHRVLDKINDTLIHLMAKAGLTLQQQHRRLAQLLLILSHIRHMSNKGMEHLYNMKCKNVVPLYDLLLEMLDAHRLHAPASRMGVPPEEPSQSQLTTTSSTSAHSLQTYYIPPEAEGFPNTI

- Activity [4]: Not Active
SMILES: C[C@]12CCC(=O)C=C1CC[C@@H]1[C@@H]2[C@@H](O)C[C@@]2(C)[C@H]1CC[C@]2(O)C(=O)CO [HYDROCORTISONE]
- growth inhibition (GI) (L929 [3]): Active

- inhibition [1]: Active
SMILES: C[C@]1(c2ccccc2)O[C@@H]2C[C@H]3[C@@H]4CCC5=CC(=O)C=C[C@]5(C)[C@@]4(F)[C@@H](O)C[C@]3(C)[C@]2(C(=O)CO)O1

- Activity [4]: Not Active
SMILES: CC1(C)O[C@@H]2C[C@H]3[C@@H]4CCC5=CC(=O)C=C[C@]5(C)[C@@]4(F)[C@@H](O)C[C@]3(C)[C@]2(C(=O)CO)O1 [TRIAMCINOLONE ACETONIDE]
- growth inhibition (GI) (L929 [3]): Active
- growth inhibition (GI) (L929 [9]): inactive

The remaining lines, values behind:

SMILES: C[C@]12CCC(=O)C=C1CC[C@@H]1[C@@H]2[C@@H](O)C[C@@]2(C)[C@H]1CC[C@]2(O)C(=O)COP(=O)(O)O
- inhibition [1]: inactive

SMILES: C[C@]12CCC(=O)C=C1CC[C@@H]1[C@@H]2[C@@H](O)C[C@@]2(C)[C@H]1CC[C@]2(O)C(=O)COC(=O)CCC(=O)O [HYDROCORTISONE HEMISUCCINATE ANHYDROUS]
- Kd (Glucocorticoid receptor [2]): 190 nM

SMILES: C[C@]12CCC(=O)C=C1CC[C@@H]1[C@@H]2[C@@H](O)C[C@@]2(C)[C@H]1CC[C@]2(O)C(=O)COC(=O)N(CCCl)CCCl
- Kd (Glucocorticoid receptor [5]): 430 nM
- growth inhibition (GI) (L929 [3]): Active
- inhibition [6]: inactive
- Activity [7]: 20%
- Activity [8]: Active

SMILES: C[C@]12CC[C@@H]3c4ccc(OC(=O)Cc5ccc(N(CCCl)CCCl)cc5)cc4CC[C@H]3[C@@H]1CC[C@@H]2OC(=O)Cc1ccc(N(CCCl)CCCl)cc1 [ESTRADIOL MUSTARD]
- Kd (Estrogen receptor): 3000 nM

SMILES: CC1(C)O[C@@H]2C[C@H]3[C@@H]4CCC5=CC(=O)C=C[C@]5(C)[C@@]4(F)[C@@H](O)C[C@]3(C)[C@]2(C(=O)COC(=O)N(CCCl)CCCl)O1
- Kd (Glucocorticoid receptor [5]): 7.5 nM
- growth inhibition (GI) (L929 [3]): Active
- growth inhibition (GI) (L929 [9]): inactive
- Activity [7]: 20%
- Activity [8]: Active
